{"data": "Measured values pooled from the literature", "RPS6KA1": "Ribosomal protein S6 kinase alpha-1 (RPS6KA1, Homo sapiens, UniProt Q15418)", "RPS6KA1 C-terminal kinase domain": "Ribosomal protein S6 kinase alpha-1, C-terminal kinase domain (RPS6KA1, Homo sapiens, UniProt Q15418)", "RPS6KA1 N-terminal kinase domain": "Ribosomal protein S6 kinase alpha-1, N-terminal kinase domain (RPS6KA1, Homo sapiens, UniProt Q15418)"}
{"target": "RPS6KA1", "assay": "enzyme activity, inhibitor", "setting": "0.5 µM", "quantity": "remaining activity", "value": "92.8%", "SMILES": "Cc1ccc(Nc2nccc(N(C)c3ccc4c(C)n(C)nc4c3)n2)cc1S(N)(=O)=O"}
{"target": "RPS6KA1 C-terminal kinase domain", "assay": "target engagement in cells, inhibitor, chemoproteomics", "test system": "Huh-7", "setting": "1 µM", "quantity": "inhibition", "value": "-27.6%", "SMILES": "CNc1cc(Oc2cc(C(=O)Nc3cc(N4CCN(C)CC4)cc(C(F)(F)F)c3)ccc2C)ncn1"}
{"target": "RPS6KA1 N-terminal kinase domain", "assay": "cell-free assay, competition with immobilised ligand", "setting": "1 µM", "quantity": "remaining binding", "value": "100%", "SMILES": "N#CC1(c2ccccn2)CCN(Cc2cc(C(=O)N3CCCC3)c(=O)n3ccccc23)CC1"}
{"target": "RPS6KA1", "assay": "enzyme activity, inhibitor", "setting": "1 µM", "quantity": "inhibition", "value": "< 10%", "SMILES": "CCCS(=O)(=O)Nc1ccc(F)c(C(=O)c2c[nH]c3ncc(-c4ccc(Cl)cc4)cc23)c1F"}
{"target": "RPS6KA1 N-terminal kinase domain", "assay": "binding, competition with immobilised ligand", "setting": "1 µM", "quantity": "remaining binding", "value": "100%", "SMILES": "CN(C)c1nccc(-c2cnn3ncccc23)n1"}
{"target": "RPS6KA1", "assay": "enzyme activity, inhibitor", "setting": "10 µM", "quantity": "inhibition", "value": "25%", "SMILES": "CNC(=O)c1cc(Oc2ccc(NC(=O)Nc3ccc(Cl)c(C(F)(F)F)c3)cc2)ccn1"}
{"target": "RPS6KA1", "assay": "enzyme activity, inhibitor", "setting": "10 µM", "quantity": "inhibition", "value": "16%", "SMILES": "CNc1cccc2cc(C(=O)Nc3ccc(C(=O)O)cc3)c(=O)[nH]c12"}
{"target": "RPS6KA1", "assay": "enzyme activity, inhibitor, FRET", "setting": "1 µM", "quantity": "inhibition", "value": "< 15%", "SMILES": "CCOc1cc(-c2nncn2C)ccc1Nc1ncc2cc(C)nc(NCC(C)(C)C)c2n1"}
{"target": "RPS6KA1", "assay": "enzyme activity, inhibitor", "setting": "0.1 µM", "quantity": "inhibition", "value": "36.6%", "SMILES": "CC/C(=N\\NC(=O)C(C)Nc1ccccc1)c1ccc(O)c(C)c1O (centres unmarked)"}
{"target": "RPS6KA1", "assay": "enzyme activity, inhibitor, radiometric", "setting": "1 µM", "quantity": "remaining activity", "value": "44%", "SMILES": "Cc1cnc(NC2CCOCC2)nc1-n1cnc(C(=O)NC(CN)c2cc(F)cc(Cl)c2)c1 (centres unmarked)"}
{"target": "RPS6KA1 C-terminal kinase domain", "assay": "cell-free assay, competition with immobilised ligand", "setting": "1 µM", "quantity": "remaining binding", "value": "0%", "SMILES": "CCS(=O)(=O)c1cc2cc(C[C@@](O)(CC(C)(C)c3ccc(F)cc3C(N)=O)C(F)(F)F)[nH]c2cn1"}
{"target": "RPS6KA1", "assay": "enzyme activity, inhibitor, radiometric", "setting": "1 µM", "quantity": "remaining activity", "value": "90%", "SMILES": "CC(C)(C)c1nc(-c2cccc(NS(=O)(=O)c3c(F)cccc3F)c2F)c(-c2ccnc(N)n2)s1"}
{"target": "RPS6KA1", "assay": "enzyme activity, inhibitor", "setting": "10 µM", "quantity": "remaining activity", "value": "89%", "SMILES": "CC(C)(C)C(=O)c1sc(NC2CCCCC2)nc1N"}
{"target": "RPS6KA1 N-terminal kinase domain", "assay": "cell-free assay, competition with immobilised ligand", "setting": "1 µM", "quantity": "remaining binding", "value": "100%", "SMILES": "CCC(=O)N[C@@H]1CC[C@H](C(=O)N(C)c2ccc(-c3nc4ccccc4o3)cc2)C1"}
{"target": "RPS6KA1 C-terminal kinase domain", "assay": "target engagement in cells, inhibitor, chemoproteomics", "setting": "20 mM", "quantity": "inhibition", "value": "1%", "SMILES": "COc1cccc2c(NCc3ccccc3)nc(-n3c(N)nc4ccccc43)nc12"}
{"target": "RPS6KA1", "assay": "enzyme activity, inhibitor", "setting": "1 µM", "quantity": "activity vs control", "value": "101%", "SMILES": "Cc1ccc(C(=O)NCc2ccsc2)cc1C#Cc1cn(C(C)C)c2ncnc(N)c12"}
{"target": "RPS6KA1 N-terminal kinase domain", "assay": "binding, competition with immobilised ligand", "setting": "1 µM", "quantity": "remaining binding", "value": "100%", "SMILES": "O=C(N[C@H]1CCCCC/C=C\\C2C[C@@]2(C(=O)O)NC(=O)[C@@H]2C[C@@H](Oc3ccncc3)CN2C1=O)OC1CCCC1 (some centres unmarked)"}
{"target": "RPS6KA1", "assay": "enzyme activity, inhibitor, radiometric", "setting": "50 nM", "quantity": "inhibition", "value": "13%", "SMILES": "Cn1cncc1C1=CN(c2ncnc3[nH]cnc23)CCS1"}
{"target": "RPS6KA1", "assay": "enzyme activity, inhibitor", "setting": "1 µM", "quantity": "inhibition", "value": "9%", "SMILES": "C=CC(=O)Nc1cc(Nc2nccc(Nc3cc(Cl)c(F)cc3C(C)(C)O)n2)c(OC)cc1N1CC[C@@H](N(C)C)C1"}
{"target": "RPS6KA1 C-terminal kinase domain", "assay": "cell-free assay, competition with immobilised ligand", "setting": "1 µM", "quantity": "remaining binding", "value": "100%", "SMILES": "O=C1NC(c2ccccn2)Sc2ccccc21 (centres unmarked)"}
{"target": "RPS6KA1 C-terminal kinase domain", "assay": "binding, competition with immobilised ligand", "setting": "1 µM", "quantity": "remaining binding", "value": "56%", "SMILES": "c1cnn2ncc(-c3ccnc(N4CCC45COC5)n3)c2c1"}
{"target": "RPS6KA1", "assay": "cell-free assay", "setting": "0.5 µM", "quantity": "remaining signal", "value": "97.7%", "SMILES": "O=C1NC(=O)c2cc(Nc3ccc(F)cc3)c(Nc3ccc(F)cc3)cc21"}
{"target": "RPS6KA1 C-terminal kinase domain", "assay": "cell-free assay, inhibitor", "setting": "20 µM", "quantity": "remaining signal", "value": "20%", "SMILES": "Nc1ncnc2occ(-c3ccc(NC(=O)Nc4cc(C(F)(F)F)ccc4F)cc3)c12"}
{"target": "RPS6KA1", "assay": "cell-free assay", "setting": "0.5 µM", "quantity": "remaining signal", "value": "99.9%", "SMILES": "C[S+]([O-])c1ccc(-c2nc(-c3ccncc3)c(-c3ccc(F)cc3)[nH]2)cc1 (centres unmarked)"}
{"target": "RPS6KA1", "assay": "enzyme activity, inhibitor", "setting": "1 µM", "quantity": "remaining activity", "value": "72%", "SMILES": "CC(C)(O)[C@H]1CC[C@H](Nc2ccc3ncc(-c4cccc(C(F)(F)F)c4)n3n2)CC1"}
{"target": "RPS6KA1", "assay": "cell-free assay", "setting": "0.5 µM", "quantity": "remaining signal", "value": "59.9%", "SMILES": "N#CCCc1ccc2c(c1)-c1[nH]c3ccc([N+](=O)[O-])cc3c1CC(=O)N2"}
{"target": "RPS6KA1", "assay": "enzyme activity, inhibitor", "setting": "1 µM", "quantity": "inhibition", "value": "6%", "SMILES": "COc1cc2ncnc(Nc3ccc(Oc4ccccc4)cc3C)c2cc1OC"}
{"target": "RPS6KA1", "assay": "enzyme activity, inhibitor", "setting": "10 µM", "quantity": "remaining activity", "value": "97%", "SMILES": "Cn1c(=O)n(-c2ccc(C(C)(C)C#N)cc2)c2c3cc(-c4cnc5ccccc5c4)ccc3ncc21"}
{"target": "RPS6KA1", "assay": "enzyme activity, inhibitor", "setting": "1 µM", "quantity": "inhibition", "value": "84.8%", "SMILES": "CN(c1ncccc1CNc1nc(Nc2ccc3c(c2)CC(=O)N3)ncc1C(F)(F)F)S(C)(=O)=O"}
{"target": "RPS6KA1 C-terminal kinase domain", "assay": "cell-free assay, competition with immobilised ligand", "setting": "1 µM", "quantity": "remaining binding", "value": "85%", "SMILES": "COc1ccc2c(c1)O[C@@H](c1ccc(OC)c(OC)c1)C[C@H]2NC(=O)C1(c2ccc3c(c2)OC(F)(F)O3)CC1"}
{"target": "RPS6KA1 C-terminal kinase domain", "assay": "binding, competition with immobilised ligand", "setting": "1 µM", "quantity": "remaining binding", "value": "99%", "SMILES": "N[C@H]1CCN(c2nccc(-c3cnn4ncccc34)n2)C1"}
{"target": "RPS6KA1", "assay": "cell-free assay", "setting": "10 µM", "quantity": "remaining signal", "value": "11%", "SMILES": "Cc1ccc(NC(=O)c2ccc(C)c(C(F)(F)F)c2)cc1C#Cc1nn(C2CCC(O)CC2)c2ncnc(N)c12 (centres unmarked)"}
{"target": "RPS6KA1", "assay": "cell-free assay", "setting": "0.5 µM", "quantity": "remaining signal", "value": "42.1%", "SMILES": "Nc1nc(Nc2ccc(S(N)(=O)=O)cc2)nn1C(=O)c1c(F)cccc1F"}
{"target": "RPS6KA1 C-terminal kinase domain", "assay": "target engagement in cells, inhibitor, chemoproteomics", "setting": "20 mM", "quantity": "inhibition", "value": "-6.9%", "SMILES": "c1ccc(CNc2nc(N3CCOc4ccccc43)nc3c2CCCC3)cc1"}
{"target": "RPS6KA1 C-terminal kinase domain", "assay": "binding, competition with immobilised ligand", "setting": "1 µM", "quantity": "remaining binding", "value": "30%", "SMILES": "C[C@H]1CCN(c2nccc(-c3cnn4ncccc34)n2)C1"}
{"target": "RPS6KA1", "assay": "enzyme activity, inhibitor, radiometric", "setting": "1 µM", "quantity": "remaining activity", "value": "4%", "SMILES": "COc1cc(Nc2cnc(C#N)c(O[C@H](C)CN(C)C)n2)ncc1-c1cnn(C)c1"}
{"target": "RPS6KA1 C-terminal kinase domain", "assay": "binding, competition with immobilised ligand", "setting": "1 µM", "quantity": "remaining binding", "value": "64%", "SMILES": "Cc1cnn2ncc(-c3ccnc(N(C)C)n3)c2c1"}
{"target": "RPS6KA1 C-terminal kinase domain", "assay": "cell-free assay, competition with immobilised ligand", "setting": "1 µM", "quantity": "remaining binding", "value": "96%", "SMILES": "Cc1nccc(COC(=O)N2C[C@@H]3[C@@H](CNC(=O)c4ccc5[nH]nnc5c4)[C@@H]3C2)n1"}
{"target": "RPS6KA1", "assay": "cell-free assay", "setting": "0.5 µM", "quantity": "remaining signal", "value": "48.4%", "SMILES": "O=C1Nc2ccc(Cl)cc2C1=Cc1cc(Cl)c(O)c(Cl)c1"}
{"target": "RPS6KA1 N-terminal kinase domain", "assay": "cell-free assay, competition with immobilised ligand", "setting": "1 µM", "quantity": "remaining binding", "value": "71%", "SMILES": "O=C(Nc1cnc(Oc2ccc(F)cc2)nc1)N1CCc2ncccc2[C@@H]1c1ccc(F)cc1"}
{"target": "RPS6KA1", "assay": "enzyme activity, inhibitor", "setting": "10 µM", "quantity": "remaining activity", "value": "93.2%", "SMILES": "Cc1sc(C(=O)NC2COC2)cc1-n1cc(NC(=O)Nc2c(F)cccc2Cl)cn1"}
